Assay results taken from ChEMBL document CHEMBL5154669, “G-Quadruplex DNA as a Target in Pathogenic Bacteria: Efficacy of an Extended Naphthalene Diimide Ligand and Its Mode of Action” (J Med Chem, 2022).

What was measured:
Enterobacter cloacae = assay: Antibacterial activity against Enterobacter cloacae LMG 02783 assessed as inhibition of bacterial growth incubated for 20 hrs by CLSI based broth microdilution method; type: functional
Outline: (§1)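 Broth microdilution in cation-adjusted Mueller-Hinton broth following CLSI guidelines. DMSO stocks were at 10 mM; compounds were twofold serially diluted over 128 to 2 μM. The inoculum was at 5 × 10⁵, prepared from colonies grown 20 h at 37 °C and adjusted to 0.5 McFarland. Plates ran 20 h at 37 °C with OD600 read-out. MIC was the lowest concentration inhibiting visible growth, in triplicate.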

Klebsiella aerogenes [1] = assay: Antibacterial activity against Enterobacter aerogenes LMG 02094 assessed as inhibition of bacterial growth incubated for 20 hrs by CLSI based broth microdilution method; type: functional; outline: as §1
Klebsiella pneumoniae [2] = assay: Antibacterial activity against Klebsiella pneumoniae LMG 20218 assessed as inhibition of bacterial growth incubated for 20 hrs by CLSI based broth microdilution method; type: functional; outline: as §1
Enterococcus faecalis [3] = assay: Antibacterial activity against Enterococcus faecalis V583 assessed as inhibition of bacterial growth incubated for 20 hrs by CLSI based broth microdilution method; type: functional; outline: as §1
Enterococcus faecium [4] = assay: Antibacterial activity against Enterococcus faecium LMG 16003 assessed as inhibition of bacterial growth incubated for 20 hrs by CLSI based broth microdilution method; type: functional; outline: as §1
Staphylococcus aureus [5] = assay: Antibacterial activity against Staphylococcus aureus LMG 8224 assessed as inhibition of bacterial growth incubated for 20 hrs by CLSI based broth microdilution method; type: functional; outline: as §1
Staphylococcus aureus [6] = assay: Antibacterial activity against Staphylococcus aureus LMG 10147 assessed as inhibition of bacterial growth incubated for 20 hrs by CLSI based broth microdilution method; type: functional; outline: as §1
[7] = test system: Staphylococcus epidermidis; assay: Antibacterial activity against Staphylococcus epidermidis Tu3298 assessed as inhibition of bacterial growth incubated for 20 hrs by CLSI based broth microdilution method; type: functional; outline: as §1
Klebsiella aerogenes [8] = assay: Bacteriostatic activity against Enterobacter aerogenes LMG 02094 assessed as inhibition of bacterial growth; type: functional
Outline: (§2)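 A standard MIC plate (128–2 μM, cMHB, 20 h, 37 °C) was read at OD600. Each well then seeded at 10% a fresh compound-free cMHB plate, grown another 20 h at 37 °C and read at OD600. No growth at the same concentration in both plates counted as bactericidal. Growth above the MIC counted as bacteriostatic. Done in triplicate.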

Escherichia coli [9] = assay: Bactericidal against Escherichia coli LMG 8223 assessed as inhibition of bacterial growth; type: functional; outline: as §2
Salmonella enterica [10] = assay: Bacteriostatic activity against Salmonella enterica LMG 07233 assessed as inhibition of bacterial growth; type: functional; outline: as §2
Enterococcus faecium [11] = assay: Bacteriostatic activity against Enterococcus faecium LMG 16003 assessed as inhibition of bacterial growth; type: functional; outline: as §2
Staphylococcus aureus [12] = assay: Bacteriostatic activity against Staphylococcus aureus LMG 8224 assessed as inhibition of bacterial growth; type: functional; outline: as §2
DNA [13] = assay: Stabilization of Staphylococcus aureus in G Quadruplex DNA GGGGCTAATTGGGGCTGGTGG assessed as change in melting temperature at 10 uM incubated for 16 hrs by […]; type: nucleic-acid assay
Outline: (§3)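 Readout was CD melting, not FRET: 2.5 μM oligonucleotide in 10 mM lithium cacodylate pH 7.4 with KCl set per sequence (initial Tm 60-70 °C). Annealed 95 °C 5 min, cooled to room temperature over 4 h, then ligand 10 μM (4 equiv) equilibrated 16 h at 20 °C. Ellipticity at 260 nm tracked every 0.1 °C, 20-95 °C at 5 °C/min; Tm by van't Hoff two-state fit.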

DNA [14] = assay: Stabilization of Staphylococcus aureus in G-quadruplex DNA GGA AGG AGG GGT GAC AGG G assessed as change in melting temperature at 10 uM incubated for 16 hrs by […]; type: nucleic-acid assay; outline: as §3
DNA [15] = assay: Stabilization of Staphylococcus aureus in G-quadruplex DNA GGA AGG AGG GGT GAC AGG G assessed as melting temperature at 10 uM incubated for 16 hrs […]; type: nucleic-acid assay; outline: as §3
DNA [16] = assay: Stabilization of Staphylococcus aureus in G-quadruplex DNA GGGTTTGGGGCGGCGGTTGG assessed as melting temperature at 10 uM incubated for 16 hrs by […]; type: nucleic-acid assay; outline: as §3
DNA [17] = assay: Stabilization of Escherichia coli in G-quadruplex DNA GGG GGA GGA GGA CGG GGG assessed as melting temperature at 10 uM incubated for 16 hrs by […]; type: nucleic-acid assay; outline: as §3
Escherichia coli [18] = assay: Antibacterial activity against Escherichia coli LMG 8223 infected in Galleria mellonella assessed as survival at 5 to 10 mg/kg after 5 days; type: functional; conditions: dose 5-10 mg/kg, time 5 day
Outline: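 Larvae, 20 per group, were infected with 10 µL of saline-washed bacteria into the left proleg: E. coli at 10⁶ CFU/worm and S. aureus at 10⁵ CFU/worm. After 1 h at 37 °C, the compound (5 or 10 mg/kg) was injected into the last right proleg. Controls were meropenem 5 mg/kg (E. coli), rifampicin 10 mg/kg (S. aureus) and NaCl 0.9%. Mortality was followed over 5 d at 37 °C.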

Escherichia coli [19] = assay: Antibacterial activity against Escherichia coli LMG 8223; type: functional, organism-based; conditions: DDE = dose-dependent effect
Outline: (§4)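 Cultures were inoculated at 2% and grown at 37 °C, with OD600 read every 5 min for 8 h. NDI-10 was added at exponential-phase onset (~3 h). Concentrations were 32, 16, 8 and 4 μM for E. coli, and 16, 8, 4 and […] μM for the Gram-positive strains.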

Enterococcus faecium [20] = assay: Antibacterial activity against Enterococcus faecium LMG 16003; type: functional, organism-based; conditions: DDE = dose-dependent effect; outline: as §4
Staphylococcus aureus [21] = assay: Antibacterial activity against Staphylococcus aureus LMG 8224; type: functional, organism-based; conditions: DDE = dose-dependent effect; outline: as §4
Bacillus cereus = assay: Antimicrobial activity against Bacillus cereus ATCC 10987 assessed as inhibition of bacterial growth in presence of D11 incubated for 20 hrs; conditions: ATCC 10987, 20 h
Enterococcus faecalis [22] = assay: Antimicrobial activity against Enterococcus faecalis V583 assessed as inhibition of bacterial growth in presence of D11 incubated for 20 hrs; conditions: V583, 20 h
Salmonella enterica [23] = assay: Antimicrobial activity against Salmonella enterica LMG 07233 assessed as inhibition of bacterial growth in presence of D11 incubated for 20 hrs; conditions: LMG 07233, 20 h
Staphylococcus aureus [24] = assay: Antimicrobial activity against Staphylococcus aureus LMG 8224 assessed as inhibition of bacterial growth in presence of D11 incubated for 20 hrs; conditions: LMG 8224, 20 h
Klebsiella pneumoniae [25] = assay: Antimicrobial activity against Klebsiella pneumoniae LMG 20218 assessed as inhibition of bacterial growth in presence of D11 incubated for 20 hrs; conditions: LMG 20218, 20 h
Pseudomonas aeruginosa = assay: Antimicrobial activity against Pseudomonas aeruginosa LMG 6395 assessed as inhibition of bacterial growth in presence of D11 incubated for 20 hrs; conditions: LMG 6395, 20 h
DNA [26] = assay: Stabilization of Escherichia coli in G-quadruplex DNA GGG GCG GGG TGG GTT GG assessed as change in melting temperature at 10 uM incubated for 16 hrs by CD melting method

Which MIC (Enterobacter cloacae) does the source give for `CN(C)CCCn1c(=O)c2ccc3c(=O)n(CCCN(C)C)c(=O)c4c5[nH]c6ccccc6[nH]c5c(c1=O)c2c34.O=C(O)C(F)(F)F.O=C(O)C(F)(F)F` here?
Its MIC is 8 µM.

And the MIC (Klebsiella aerogenes [1])?
The MIC was 32 µM.

What about the MIC (Klebsiella pneumoniae [2]) of the same compound?
The MIC was over 128 µM.

And the MIC (Enterococcus faecalis [3])?
The MIC was 4 µM.

And the MIC (Enterococcus faecium [4])?
The MIC was 4 µM.

And the MIC (Staphylococcus aureus [5])?
Its MIC is 16 µM.

And the MIC (Staphylococcus aureus [6])?
Its MIC is 16 µM.

What about the MIC [7] of the same compound?
The MIC was 16 µM.

And the MIC (Klebsiella aerogenes [8])?
Its MIC is over 128 µM.

What about the MIC (Escherichia coli [9]) of the same compound?
The MIC was 16 µM.

What about the MIC (Salmonella enterica [10]) of the same compound?
Its MIC is 128 µM.

And the MIC (Enterococcus faecium [11])?
Its MIC is 32 µM.

And the MIC (Staphylococcus aureus [12])?
The MIC was 128 µM.

And the ΔTm (DNA [13])?
The ΔTm was 27.3 °C.

What about the ΔTm (DNA [14]) of the same compound?
The ΔTm was over 30.8 °C.

And the Tm (DNA [15])?
Its Tm is over 95 °C.

What about the Tm (DNA [16]) of the same compound?
The Tm was over 95 °C.

What about the Tm (DNA [17]) of the same compound?
Its Tm is over 95 °C.

What about the Activity (Escherichia coli [18]) of the same compound?
The Activity was 90%.

What about the Activity (Escherichia coli [19]) of the same compound?
The Activity was “Dde”.

What about the Activity (Enterococcus faecium [20]) of the same compound?
Its Activity is “Dde”.

And the Activity (Staphylococcus aureus [21])?
The Activity was “Dde”.

And the MIC (Bacillus cereus)?
The MIC was 8 µM.

What about the MIC (Enterococcus faecalis [22]) of the same compound?
Its MIC is 4 µM.

What about the MIC (Salmonella enterica [23]) of the same compound?
Its MIC is under 0.5 µM.

What about the MIC (Staphylococcus aureus [24]) of the same compound?
Its MIC is 16 µM.

And the MIC (Klebsiella pneumoniae [25])?
Its MIC is 16 µM.

And the MIC (Pseudomonas aeruginosa)?
The MIC was 4 µM.

What about the ΔTm (DNA [26]) of the same compound?
The ΔTm was 18.8 °C.
